Assay outcomes as filed in PubChem.
UHRF1 MBD2 ctr: human UHRF1 methylated DNA binding inhibitors. UHRF1 binding to methylated oligo, TR-FRET. inhibition, % at 4.4 µM. 370,000 compounds, 0.75% hits. AID 687016; in the data active = inhibition above about 21%;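 note: UHRF1 SRA domain binding a hemimethylated CpG hairpin DNA probe; 0% = median of test compound wells and 100% = reference inhibitor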
TDP2 absorb: blocks human TDP2 phosphodiesterase activity; recombinant TDP2, T5PNP hydrolysis, p-nitrophenol absorbance 415 nm; 370,000 compounds, 0.34% hits; inhibition, % at 12.8 µM; AID 720702; O95551;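 active = inhibition above the mean of all tested compounds plus 3 SD, set per campaign, cut at about 25% in these data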;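 note: 0% = DMSO with enzyme and 100% = buffer with substrate but no TDP2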
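Test system: Human TDP2 enzyme | Reagent: 5 mM T5PNP | Compound dosing: 12.8 µM single point, 1% DMSO | Incubation: Enzyme reaction with compound for 2 h at 37 °C | Technique: p-Nitrophenol epi absorbance | Read-out: % inhibition relative to enzyme-containing and enzyme-free wells | Benchmarks: High control without enzyme, low control DMSO plus TDP2 | Replicates: Singlicate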
MBD2 DNA inh: blocks human MBD2 binding to methylated DNA | Q9UBB5 | TR-FRET, MBD2 binding to methylated oligonucleotide | 370,000 compounds, 0.31% hits | inhibition, % at 4.4 µM | AID 686964; in the data active = inhibition above about 13%
Target sequence (Q9UBB5 whole entry, looked up): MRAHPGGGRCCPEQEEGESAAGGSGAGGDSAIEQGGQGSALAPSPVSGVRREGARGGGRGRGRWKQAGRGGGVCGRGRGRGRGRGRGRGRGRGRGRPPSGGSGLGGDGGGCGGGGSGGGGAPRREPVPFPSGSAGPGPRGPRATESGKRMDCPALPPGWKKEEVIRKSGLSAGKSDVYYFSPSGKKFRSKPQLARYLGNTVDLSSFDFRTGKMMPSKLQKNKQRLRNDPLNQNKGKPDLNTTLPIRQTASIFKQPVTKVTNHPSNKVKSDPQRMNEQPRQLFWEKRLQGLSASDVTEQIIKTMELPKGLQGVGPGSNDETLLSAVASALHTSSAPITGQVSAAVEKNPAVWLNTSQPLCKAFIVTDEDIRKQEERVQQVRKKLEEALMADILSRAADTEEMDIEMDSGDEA
LEDGF integ inh: blocks HIV-1 LEDGF/p75-dependent DNA integration. TR-FRET IN-LEDGF/p75 DNA integration, Eu/Cy5. inhibition, % at 3.7 µM. 370,000 compounds, 0.64% hits. AID 743269;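 active = inhibition above the screen-wide mean plus 3 SD, cut at about 13% in these data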;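 note: signal is the Cy5 over europium emission ratio at 671 and 618 nm; 0% = plate median of compound wells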
* marks the source's active call; other numbers are inactive results. Only some compounds are listed: those with a hit (about 1.6% of all), similar ones and a draw of the others.

SMILES | UHRF1 MBD2 ctr | TDP2 absorb | MBD2 DNA inh | LEDGF integ inh
N#CCN(C(=O)COC(=O)CCCNC(=O)c1ccc(Cl)cc1)c1ccccc1 | 50* | 7 | 0 | 1
COc1ccc2c(c1)CNC2CS(=O)(=O)NCC(C)C (configuration not stated) | -4 | -2 | -2 | 8
CC1CCN(S(=O)(=O)c2ccc(C(=O)N3CCCCC3C(=O)O)cc2)CC1 (configuration not stated) | 2 | 4 | 6 | -2
O=C(NN=C1CCN(Cc2ccccc2)CC1)C(O)c1ccccc1 (configuration not stated) | 49* | 6 | -2 | 0
COC(=O)c1c(-c2ccc(OC)cc2)c2c(c3c4cc(OC)ccc4n(C(=O)c4ccccc4)c13)C(=O)N(C)C2 | -6 | -6 | 1 | 2
Cc1nc2[nH]c(=S)[nH]c(=O)c2nc1C | 2 | 10 | -1 | 3
CC(C)[C@H](NC(=O)[C@@H](N)Cc1ccccc1)C(=O)N1CCC2CCN(Cc3ccccc3)CC21 (some centres not stated) | 1 | 9 | 2 | 6
COc1ccccc1C(=O)N1CCN(C(=O)[C@H]2O[C@@H](n3cnc(C(N)=O)n3)[C@H](O)[C@@H]2O)CC1 | 0 | 2 | -3 | -1
CCOc1ccc(Cl)cc1-c1cc(C(=O)NC2CCCCC2)[nH]n1 | 79* | 5 | -1 | -2
COC(=O)C1=C(N)OC2=C(C(=O)CCC2)C1c1ccc2c(c1)OCO2 (configuration not stated) | -1 | 12 | -3 | 6
CC1CCC2(CC1)CCC2NCc1ccc(Br)cc1 (configuration not stated) | -1 | -7 | -2 | 1
CCOC(=O)CC[C@@]1(C(=O)OCC)C[C@@H](CC(=O)NCc2cccs2)C(=O)N2CCCC=C21 | 0 | 5 | 1 | -5
COC(=O)[C@@H]1CCCN1Cc1nc(Cc2ccc(OC)c(OC)c2)no1 | 33* | -4 | -2 | 1
COc1ccccc1CNc1ccc([N+](=O)[O-])cc1C | 48* | -6 | 0 | 2
COc1ccc2ccccc2c1C=NNC(=O)c1cc(-c2ccc(C)cc2)n[nH]1 | -3 | -15 | -1 | -1
CC(C)NC(=O)C1(C)CN(S(C)(=O)=O)CC(=O)N1CCOc1ccccc1 (configuration not stated) | 40* | 0 | -5 | 3
O=C(Nc1ccc(C(=O)O)cc1)/C(=C\c1ccco1)NC(=O)c1ccc(Br)o1 | 10 | 20 | 3 | 10
COc1cccc(OC)c1NC(=O)OCCN1CCCC12CCC(c1ccccc1)CC2 (configuration not stated) | 2 | 2 | 1 | 4
Cn1c(=O)[nH]c2c(Br)nccc21 | 1 | -2 | -3 | 0
COc1ccc(-c2nc3c(C)cc(Br)cn3c2CC2CCCCC2)cc1OC | 23* | 3 | 10 | -2
CCOc1ccc(CNCCc2ccc(S(N)(=O)=O)cc2)cc1 | 2 | -4 | 1 | -3
CC(C)C[C@@H](CNCC(=O)[C@H](C)NC(=O)c1[nH]cnc1C(=O)N[C@@H](C)CN)NC(=O)c1nc[nH]c1C(=O)N[C@@H](C)C(=O)O | 22* | 8 | 12 | -3
Cc1cc(/C=C(/C#N)c2nc3ccccc3[nH]2)c(C)n1-c1cc(C(=O)O)cc(C(=O)O)c1 | 23* | 4 | 1 | 13
CC(C(=O)N(C)C1CCS(=O)(=O)C1)N1C(=O)/C(=C/c2ccc(F)cc2)SC1=S (configuration not stated) | -1 | -8 | -9 | 4
CN1C(=O)c2cc(NC(=O)Nc3ccc(F)c(F)c3)ccc2OC[C@H]2O[C@@H](CC(=O)O)CC[C@H]21 | -1 | 0 | 1 | -2
SMILES | UHRF1 MBD2 ctr | TDP2 absorb | MBD2 DNA inh | LEDGF integ inh
Cc1ncc(CO)c(/C=N/NC(=O)c2cc(Br)ccc2O)c1O | 24* | -1 | 0 | -8
Cc1ccc(NC(=O)C2CCN(S(=O)(=O)c3cnc[nH]3)CC2)cc1C | 0 | 4 | 3 | 1
CC(C)(C)c1ccc(-c2nnc(SCC(=O)Nc3ccc4cn[nH]c4c3)n2-c2ccc(Cl)cc2)cc1 | 0 | -7 | 1 | 0
COc1ccccc1CN(C)C(=O)C1CCCN(c2nc3ccccc3o2)C1 (configuration not stated) | 1 | -6 | -1 | 1
COc1ccc(-c2nc3c(C)cc(Br)cn3c2Cc2cccc(Cl)c2)cc1OC | 22* | 4 | 7 | -3
Cc1ccc2c(c1)N(CCC(=O)NC1CCCCC1)C(=O)CO2 | 22* | 7 | 1 | 1
CC1CN(S(=O)(=O)c2ccc(C(=O)Nc3nccs3)cc2)CC(C)O1 (configuration not stated) | 0 | 8 | -3 | 5
COC(=O)c1ccc(NCc2c(O)ccc(O)c2Br)cc1Cl | -1 | -22 | -10 | 15*
O=C(C=Cc1ccc2c(c1)OCO2)c1ccccc1 | -3 | -3 | 1 | 0
Clc1ccc2nc(CN3CCCCC3)cn2c1 | 27* | -14 | 1 | 4
COC(=O)c1sc(S(=O)(=O)N2CCC(C)CC2)c(C(=O)OC)c1C | 24* | 1 | -3 | -4
C=CC#CC[N+]1(CC#Cc2ccccc2)CCOCC1 | 18 | -4 | 20* | -5
Cc1cc(C)c2nc3sc(C(=O)N4CCOCC4)c(N)c3cc2c1 | 37* | 12 | -6 | -1
CCCCOc1ccc(C(=O)NC2CCCCN(CC)C2=O)cc1 (configuration not stated) | -2 | 4 | -2 | 3
Cc1[nH][nH]c(=O)c1C(c1c(C)[nH][nH]c1=O)c1cn(Cc2cccc3ccccc23)c2ccccc12 | 10 | 60* | -5 | 12
COCCNC(=O)c1c(N)[nH]c(C(=O)c2ccc(Br)cc2)c1-c1ccc(Br)cc1 | -2 | 4 | -4 | 1
CCNc1nc(NC(C)C)nc(N(C#N)C(C)C(=O)N(C)C)n1 (configuration not stated) | 4 | -8 | 4 | 0
COC(=O)[C@]12C[C@H](CC(=O)N3CCOCC3)C(=O)N(Cc3ccc(Cl)cc3Cl)C1=C[C@H](C1CCCC1)O[C@@H]2C | 5 | -10 | 3 | 5
COc1cccc(/C=C/C(=O)OCC(=O)NCCC2=CCCCC2)c1 | 37* | 6 | 1 | 3
O=S1(=O)N[C@@H](Cc2ccccc2)COc2cccc(NCCO)c21 | 10 | 1 | -2 | -7
COc1cc(/C=N/NC(=O)c2nnn(-c3nonc3N)c2C(C)C)ccc1OCc1ccc(F)cc1 | 21* | -1 | 10 | 3
COCCCNC(=O)C[C@H]1C[C@@]2(C(=O)OC)C(=C[C@H](C3CCCC3)O[C@@H]2C)N(CCc2ccc(OC)c(OC)c2)C1=O | 0 | -3 | -1 | -5
CCC(C)CNC(=O)CSc1nnc(-c2cccnc2)n1C1CCCCC1 (configuration not stated) | 0 | 10 | -3 | -2
Cn1c(=O)n(Cc2ccc(Br)cc2)c2ccccc21 | 23* | -6 | 4 | 4
CC1CCCCC1NC(=O)/C(C#N)=C/c1ccccc1F (configuration not stated) | 25* | 0 | 10 | -4
O=C(OCc1cc(=O)n2c(n1)sc1ccccc12)c1ccc(O)cc1O | 3 | 10 | 6 | 5
C=CCn1c(SCC#N)nc2sc(CC)cc2c1=O | 28* | 8 | -2 | 3
COc1ccc(Cn2ccc3ccc(-c4ccc5ccn(Cc6cccc(F)c6)c5c4)cc32)cc1 | -2 | 6 | 1 | 3
